Reference: ChEMBL document CHEMBL4393716, “5-Chlorobenzofuran-2-carboxamides: From allosteric CB1 modulators to potential apoptotic antitumor agents” (Eur J Med Chem, 2019)

Tests used:
PANC-1 = experiment: Antiproliferative activity against human PANC1 cells assessed as growth inhibition incubated for 48 hrs by MTT assay; assay type: functional; settings: PANC-1, 48 h
Method in brief: (§1)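 MTT viability assay run on four human cancer lines: A549 (lung), MCF-7 (breast), Panc-1 (pancreatic) and HT29 (colon). GI50 derived per cell line from the MTT readout, following a previously reported protocol.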

MCF7 [1] = experiment: Induction of apoptosis in human MCF7 cells assessed as activation of caspase-3 level incubated for 24 hrs by enzyme assay relative to control; assay type: functional
Method in brief: (§2)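 MCF-7 breast cells (ATCC) were grown in RPMI 1640 with 10% FBS at 37 °C, then treated with compounds. Active caspase-3, -8 or -9 protein was quantified (pg/mL) and expressed as fold over untreated control cells.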

HT-29 = experiment: Antiproliferative activity against human HT-29 cells assessed as growth inhibition incubated for 48 hrs by MTT assay; assay type: functional; settings: HT-29, 48 h; method in brief: as §1
A549 = experiment: Antiproliferative activity against human A549 cells assessed as growth inhibition incubated for 48 hrs by MTT assay; assay type: functional; settings: A549, 48 h; method in brief: as §1
[2] = Cytotoxicity against human MCF10A cells assessed as reduction in cell viability at 50 uM incubated for 4 days by MTT assay; assay type: cell-based, MCF-10A
Method in brief: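 Non-tumorigenic human mammary epithelial MCF-10A cells were exposed to compounds for 4 days. Viability was read by MTT reduction and expressed as percent viable cells.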

MCF7 [3] = experiment: Antiproliferative activity against human MCF7 cells assessed as growth inhibition incubated for 48 hrs by MTT assay; assay type: functional; settings: MCF7, 48 h; method in brief: as §1
MCF7 [4] = experiment: Induction of apoptosis in human MCF7 cells assessed as increase in Bax level incubated for 24 hrs by RT-PCR relative to control; assay type: functional
MCF7 [5] = experiment: Induction of apoptosis in human MCF7 cells assessed as activation of caspase-9 level incubated for 24 hrs by enzyme assay relative to control; assay type: functional; method in brief: as §2
MCF7 [6] = experiment: Induction of apoptosis in human MCF7 cells assessed as decrease in Bcl2 level incubated for 24 hrs by RT-PCR relative to control; assay type: functional
MCF7 [7] = experiment: Induction of apoptosis in human MCF7 cells assessed as activation of cytochrome C level incubated for 24 hrs by enzyme assay relative to control; assay type: functional
Method in brief: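 MCF-7 cells (ATCC) were cultured in RPMI 1640 plus 10% fetal bovine serum at 37 °C and stimulated with compounds. Cytochrome C level was measured and reported as fold over untreated control.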

MCF7 [8] = experiment: Induction of apoptosis in human MCF7 cells assessed as activation of caspase-8 level incubated for 24 hrs by enzyme assay relative to control; assay type: functional; method in brief: as §2
MCF7 [9] = experiment: Cell cycle arrest in human MCF7 cells assessed as accumulation in S phase incubated for 24 hrs by annexin-V FITC and propidium iodide staining based flow cytometry analysis (reference value: 37.42 %); assay type: functional
MCF7 [10] = experiment: Induction of apoptosis in human MCF7 cells assessed as necrotic cells at 0 to 8 umol/L incubated for 24 hrs by annexin-V FITC and propidium iodide staining based flow cytometry analysis (reference value: 0.68 %); assay type: functional
Method in brief: (§3)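 MCF-7 cells were stained with annexin-V-FITC and propidium iodide and analysed by flow cytometry. Cells were classed as early apoptotic, late apoptotic or necrotic.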

MCF7 [11] = experiment: Induction of apoptosis in human MCF7 cells assessed as early apoptotic cells at 0 to 8 umol/L incubated for 24 hrs by annexin-V FITC and propidium iodide staining based flow cytometry analysis (reference value: 0.88 %); assay type: functional; method in brief: as §3
MCF7 [12] = experiment: Cell cycle arrest in human MCF7 cells assessed as accumulation in pre G phase incubated for 24 hrs by annexin-V FITC and propidium iodide staining based flow cytometry analysis (reference value: 1.93 %); assay type: functional
MCF7 [13] = experiment: Induction of apoptosis in human MCF7 cells assessed as late apoptotic cells at 0 to 8 umol/L incubated for 24 hrs by annexin-V FITC and propidium iodide staining based flow cytometry analysis (reference value: 0.37%); assay type: functional; method in brief: as §3
MCF7 [14] = experiment: Cell cycle arrest in human MCF7 cells assessed as accumulation in G2/M phase incubated for 24 hrs by annexin-V FITC and propidium iodide staining based flow cytometry analysis (reference value: 8.87 %); assay type: functional
MCF7 [15] = experiment: Cell cycle arrest in human MCF7 cells assessed as accumulation in G0/G1 phase incubated for 24 hrs by annexin-V FITC and propidium iodide staining based flow cytometry analysis (reference value: 53.71 %); assay type: functional

Row | SMILES | GI50 (PANC-1) [µM] | fold change (FC) (MCF7 [1]) | GI50 (HT-29) [µM] | GI50 (A549) [µM] | viability at 96 h, 50 µM [2] [%] | GI50 (MCF7 [3]) [µM] | fold change (FC) (MCF7 [4]) | fold change (FC) (MCF7 [5]) | fold change (FC) (MCF7 [6]) | fold change (FC) (MCF7 [7]) | fold change (FC) (MCF7 [8]) | Activity (MCF7 [9]) [%] | Activity (MCF7 [10]) [%] | Activity (MCF7 [11]) [%] | Activity (MCF7 [12]) [%] | Activity (MCF7 [13]) [%] | Activity (MCF7 [14]) [%] | Activity (MCF7 [15]) [%]
1 | CCc1c(C(=O)NCCc2ccc(N3CCCCC3)cc2)oc2ccc(Cl)cc12 | 4.6 | 5.71 | 4.8 | 4.5 | 82 | 3.6 | – | – | – | – | – | – | – | – | – | – | – | –
2 | CCc1c(C(=O)NCCc2ccc(N(C)C)cc2)oc2ccc(Cl)cc12 | 5.5 | 3.87 | 6.5 | 4.8 | 85 | 4.7 | – | – | – | – | – | – | – | – | – | – | – | –
3 | CCc1c(C(=O)N2CCC(Cc3ccccc3)CC2)oc2ccc(Cl)cc12 | 33.7 | – | 27.8 | 27.9 | 90 | 26.5 | – | – | – | – | – | – | – | – | – | – | – | –
4 | CCc1c(C(=O)NCCc2ccccc2)oc2ccc(Cl)cc12 | 8.3 | – | 7.7 | 6 | 89 | 7.5 | – | – | – | – | – | – | – | – | – | – | – | –
5 | Cc1c(C(=O)NCCc2ccc(N3CCOCC3)cc2)oc2ccc(Cl)cc12 | 3.3 | 5.9 | 3.9 | 3.5 | 84 | 3.1 | 19.7 | 13.58 | 2.56 | 11.26 | 5.23 | – | – | – | – | – | – | –
6 | Cc1c(C(=O)NCCc2ccc(N3CCCC3)cc2)oc2ccc(Cl)cc12 | 4.8 | – | 4.9 | 5.2 | 89 | 4.9 | – | – | – | – | – | – | – | – | – | – | – | –
7 | CCc1c(C(=O)NCCc2ccc(N3CCCC3)cc2)oc2ccc(Cl)cc12 | 5.6 | 5.17 | 5.4 | 4.9 | 89 | 4.4 | – | – | – | – | – | – | – | – | – | – | – | –
8 | Cc1c(C(=O)N2CCC(Cc3ccccc3)CC2)oc2ccc(Cl)cc12 | 18.6 | – | 16.9 | 15.4 | 96 | 16.4 | – | – | – | – | – | – | – | – | – | – | – | –
9 | Cc1c(C(=O)NCCc2ccc(N(C)C)cc2)oc2ccc(Cl)cc12 | 6.6 | – | 6.9 | 6.9 | 90 | 6.8 | – | – | – | – | – | – | – | – | – | – | – | –
10 | Cc1c(C(=O)NCCc2ccccc2)oc2ccc(Cl)cc12 | 12.5 | – | 12.2 | 11.4 | 87 | 12.9 | – | – | – | – | – | – | – | – | – | – | – | –
11 | CCc1c(C(=O)N2CCN(c3ccccc3)CC2)oc2ccc(Cl)cc12 | 13.8 | – | 13.8 | 14.7 | 82 | 13.6 | – | – | – | – | – | – | – | – | – | – | – | –
12 | Cc1c(C(=O)N2CCN(c3ccccc3)CC2)oc2ccc(Cl)cc12 | 36 | – | 34.7 | 29.5 | 92 | 35.4 | – | – | – | – | – | – | – | – | – | – | – | –
13 | CCc1c(C(=O)NCCc2ccc(N3CCOCC3)cc2)oc2ccc(Cl)cc12 | 1.3 | 8.1 | 1.6 | 1.8 | 91 | 0.7 | 34.46 | 15.98 | 5.77 | 16.83 | 9.64 | 31.49 | 2.29 | 8.92 | 34.29 | 23.08 | 43.96 | 24.53
14 | Cc1c(C(=O)NCCc2ccc(N3CCCCC3)cc2)oc2ccc(Cl)cc12 | 4.1 | 4.83 | 4.9 | 4.4 | 79 | 4.9 | – | – | – | – | – | – | – | – | – | – | – | –
15 | COc1cccc2c1C(=O)c1c(O)c3c(c(O)c1C2=O)C[C@@](O)(C(=O)CO)C[C@@H]3O[C@H]1C[C@H](N)[C@H](O)[C@H](C)O1 [DOXORUBICIN] | 1.41 | 7.66 | 1.01 | 1.21 | – | 0.9 | 33.42 | 17.4 | 5.1 | 13.13 | 10.07 | – | – | – | 22.17 | – | – | –
